Source: ChEMBL document CHEMBL5346918, “Design, synthesis and biological evaluation of Nucleosidic CD99 inhibitors that selectively reduce Ewing sarcoma viability” (Eur J Med Chem, 2023)
Active and inactive are the calls of the source. The calls are words filed in the database; no cut-off is given here.

Key:
U2OS [1] = experiment: Cytotoxicity against human U2OS cells assessed as reduction in cell viability incubated for 48 hrs by CellTiter-Blue reagent based […] assay; format: functional
Method in brief: (§1)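 Cells seeded and grown to 60–80% confluency (usually 18–24 h), then treated 48 h with a range of concentrations prepared in each line's medium. CellTiter-Blue reagent added at the end of treatment and incubated 3–5 h at 37 °C, 5% CO₂. Fluorescence read at 560 nm excitation and 590 nm emission. IC50 from nonlinear regression, log(inhibitor) vs. normalized response.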

TC-32 [2] = experiment: Cytotoxicity against human TC-32 cells assessed as reduction in cell viability incubated for 48 hrs by CellTiter-Blue reagent based […] assay; format: functional; conditions: TC-32, 48 h; method in brief: as §1
[3] = Cytotoxicity against human TC71 cells assessed as reduction in cell viability incubated for 48 hrs by CellTiter-Blue reagent based […] assay; format: functional; conditions: TC-71, 48 h; method in brief: as §1
SAOS-2 = experiment: Cytotoxicity against human SAOS-2 cells assessed as reduction in cell viability incubated for 48 hrs by CellTiter-Blue reagent based […] assay; format: functional; conditions: SAOS-2, 48 h; method in brief: as §1
[4] = Cytotoxicity against human A4573 cells assessed as reduction in cell viability incubated for 48 hrs by CellTiter-Blue reagent based […] assay; format: functional; conditions: A4573, 48 h; method in brief: as §1
U2OS [5] = experiment: Induction of apoptosis in human U2OS cells assessed as PARP cleavage at 0.1 to 0.4 uM incubated for 48 hrs by western blot analysis; format: functional, cell-based; conditions: dose 0.1-0.4 µM
Method in brief: (§2)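 Cells treated 48 h with three concentrations per agent (0.1, 0.2 or 0.4 μM for one; 10, 20 or 40 μM for another). Total cell lysates immunoblotted for PARP and caspase 3 and their cleaved products. Actin used as loading control and for normalization. ECL signal imaged on PVDF, bands quantified by densitometry.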

U2OS [6] = experiment: Induction of apoptosis in human U2OS cells assessed as caspase-3 cleavage at 0.1 to 0.4 uM incubated for 48 hrs by western blot analysis; format: functional, cell-based; conditions: dose 0.1-0.4 µM; method in brief: as §2
TC-32 [7] = experiment: Induction of apoptosis in human TC-32 cells assessed as PARP cleavage at 0.1 to 0.4 uM incubated for 48 hrs by western blot analysis; format: functional, cell-based; conditions: dose 0.1-0.4 µM; method in brief: as §2
U2OS [8] = experiment: Induction of apoptosis in human U2OS cells assessed as increase in hypodiploid subG1 population at 0.1 to 0.4 uM incubated for 48 hrs by propidium iodide staining based flow cytometry; format: functional, cell-based; conditions: dose 0.1-0.4 µM
Method in brief: (§3)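 Treatment same as the apoptosis blots (48 h; 0.1–0.4 μM or 10–40 μM). Adherent cells trypsinized and pooled with floating cells, then washed in PBS. Fixed in ice-cold 70% ethanol 1 h on ice, rehydrated, RNase A 100 μg/mL. Stained with propidium iodide at 50 μg/mL final for 1 h on ice. Sub-G1 fraction read by flow cytometry.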

TC-32 [9] = experiment: Induction of apoptosis in human TC-32 cells assessed as increase in hypodiploid subG1 population at 0.1 to 0.4 uM incubated for 48 hrs by propidium iodide staining based flow cytometry; format: functional, cell-based; conditions: dose 0.1-0.4 µM; method in brief: as §3
TC-32 [10] = experiment: Induction of apoptosis in human TC-32 cells assessed as caspase-3 cleavage at 0.1 to 0.4 uM incubated for 48 hrs by western blot analysis; format: functional, cell-based; conditions: dose 0.1-0.4 µM; method in brief: as §2

## Nc1ncnc2c1ncn2[C@@H]1O[C@H](CN2CCOCC2)[C@@H](O)[C@@H]1F
U2OS [1]
  IC50: ≥ 50 µM
TC-32 [2]
  IC50: ≥ 50 µM
[3]
  IC50: ≥ 50 µM
SAOS-2
  IC50: ≥ 50 µM
[4]
  IC50: ≥ 50 µM

## Nc1ncnc2c1ncn2[C@H]1C[C@H](O)[C@@H](C(=O)O)O1
U2OS [1]
  IC50: ≥ 50 µM
TC-32 [2]
  IC50: ≥ 50 µM
[3]
  IC50: ≥ 50 µM
SAOS-2
  IC50: ≥ 50 µM
[4]
  IC50: ≥ 50 µM

## Nc1nc(-c2cccnc2)nc2c1ncn2[C@H]1C[C@H](O)[C@@H](CO)O1
U2OS [1]
  IC50: 162 µM
TC-32 [2]
  IC50: 52.2 µM
[3]
  IC50: 29.3 µM
SAOS-2
  IC50: 110 µM
[4]
  IC50: 54.4 µM

## CS(=O)(=O)C[C@H]1O[C@@H](n2cnc3c(N)nc(Cl)nc32)C[C@@H]1O
U2OS [1]
  IC50: ≥ 50 µM
TC-32 [2]
  IC50: ≥ 50 µM
[3]
  IC50: 36 µM
SAOS-2
  IC50: ≥ 50 µM
[4]
  IC50: ≥ 50 µM

## Nc1nc(-c2ccoc2)nc2c1ncn2[C@@H]1O[C@H](CO)[C@@H](O)[C@@H]1F
U2OS [1]
  IC50: ≥ 50 µM
TC-32 [2]
  IC50: ≥ 50 µM
[3]
  IC50: ≥ 50 µM
SAOS-2
  IC50: ≥ 50 µM
[4]
  IC50: ≥ 50 µM

## Nc1nc(Cl)nc2c1ncn2[C@H]1C[C@H](O)[C@@H](COc2cc(C(=O)O)cc(C(=O)O)c2)O1
U2OS [1]
  IC50: ≥ 100 µM
TC-32 [2]
  IC50: ≥ 100 µM
[3]
  IC50: ≥ 100 µM
SAOS-2
  IC50: ≥ 100 µM

## Nc1nc(-c2ccsc2)nc2c1ncn2[C@H]1C[C@H](O)[C@@H](CO)O1
U2OS [1]
  IC50: ≥ 50 µM
TC-32 [2]
  IC50: ≥ 50 µM
[3]
  IC50: ≥ 50 µM
SAOS-2
  IC50: ≥ 50 µM
[4]
  IC50: ≥ 50 µM

## Nc1nc(-c2ccsc2)nc2c1ncn2[C@@H]1O[C@H](CO)[C@@H](O)[C@@H]1F
U2OS [1]
  IC50: ≥ 50 µM
TC-32 [2]
  IC50: ≥ 50 µM
[3]
  IC50: ≥ 50 µM
SAOS-2
  IC50: ≥ 50 µM
[4]
  IC50: ≥ 50 µM

## Nc1ncnc2c1ncn2[C@@H]1O[C@H](C(=O)O)[C@@H](O)[C@@H]1F
U2OS [1]
  IC50: ≥ 50 µM
TC-32 [2]
  IC50: ≥ 50 µM
[3]
  IC50: ≥ 50 µM
SAOS-2
  IC50: ≥ 50 µM
[4]
  IC50: ≥ 50 µM

## Nc1ncnc2c1ncn2[C@H]1C[C@H](O)[C@@H](CN2CCOCC2)O1
U2OS [1]
  IC50: ≥ 50 µM
TC-32 [2]
  IC50: ≥ 50 µM
[3]
  IC50: ≥ 50 µM
SAOS-2
  IC50: ≥ 50 µM
[4]
  IC50: ≥ 50 µM

## CSC[C@H]1O[C@@H](n2cnc3c(N)nc(SC)nc32)[C@@H](F)[C@@H]1O
U2OS [1]
  IC50: ≥ 50 µM
TC-32 [2]
  IC50: ≥ 50 µM
[3]
  IC50: ≥ 50 µM
SAOS-2
  IC50: ≥ 50 µM
[4]
  IC50: ≥ 50 µM

## Nc1ncnc2c1ncn2[C@@H]1C[C@@H](O)[C@H](CN2CCOCC2)O1
U2OS [1]
  IC50: ≥ 50 µM
TC-32 [2]
  IC50: ≥ 50 µM
[3]
  IC50: ≥ 50 µM
SAOS-2
  IC50: ≥ 50 µM
[4]
  IC50: ≥ 50 µM

## Nc1nc(-c2ccncc2)nc2c1ncn2[C@H]1C[C@H](O)[C@@H](CO)O1
U2OS [1]
  IC50: ≥ 50 µM
TC-32 [2]
  IC50: ≥ 50 µM
[3]
  IC50: ≥ 50 µM
SAOS-2
  IC50: ≥ 50 µM
[4]
  IC50: ≥ 50 µM

## Nc1nc(Cl)nc2c1ncn2[C@@H]1O[C@H](CN2CCOCC2)[C@@H](O)[C@@H]1F
U2OS [1]
  IC50: ≥ 100 µM
TC-32 [2]
  IC50: ≥ 100 µM
[3]
  IC50: ≥ 100 µM
SAOS-2
  IC50: ≥ 100 µM

## CS(=O)(=O)C[C@H]1O[C@@H](n2cnc3c(N)nc(Cl)nc32)[C@@H](F)[C@@H]1O
U2OS [1]
  IC50: ≥ 50 µM
TC-32 [2]
  IC50: ≥ 50 µM
[3]
  IC50: 31.4 µM
SAOS-2
  IC50: ≥ 50 µM
[4]
  IC50: ≥ 50 µM

## Nc1nc(-c2ccncc2)nc2c1ncn2[C@@H]1O[C@H](CO)[C@@H](O)[C@@H]1F
U2OS [1]
  IC50: ≥ 50 µM
TC-32 [2]
  IC50: ≥ 50 µM
[3]
  IC50: ≥ 50 µM
SAOS-2
  IC50: ≥ 50 µM
[4]
  IC50: ≥ 50 µM

## Nc1nc(N2CCOCC2)nc2c1ncn2[C@@H]1O[C@H](CN2CCOCC2)[C@@H](O)[C@@H]1F
U2OS [1]
  IC50: ≥ 100 µM
TC-32 [2]
  IC50: ≥ 100 µM
[3]
  IC50: ≥ 100 µM
SAOS-2
  IC50: ≥ 100 µM

## Nc1ncnc2c1ncn2[C@@H]1O[C@H](C(=O)O)[C@@H](O)[C@H]1F
U2OS [1]
  IC50: ≥ 50 µM
TC-32 [2]
  IC50: ≥ 50 µM
[3]
  IC50: ≥ 50 µM
SAOS-2
  IC50: ≥ 50 µM
[4]
  IC50: ≥ 50 µM

## Nc1nc(Cl)nc2c1ncn2[C@H]1C[C@H](O)[C@@H](CO)O1 [CLADRIBINE]
U2OS [1]
  IC50: ≥ 50 µM
TC-32 [2]
  IC50: 2.92 µM
[3]
  IC50: 1.1 µM
SAOS-2
  IC50: ≥ 50 µM
[4]
  IC50: 1.49 µM

## Nc1nc(-c2ccoc2)nc2c1ncn2[C@H]1C[C@H](O)[C@@H](CO)O1
U2OS [1]
  IC50: 199 µM
TC-32 [2]
  IC50: 55 µM
[3]
  IC50: 67.8 µM
SAOS-2
  IC50: 172 µM
[4]
  IC50: 77.5 µM

## Nc1nc(Cl)nc2c1ncn2[C@H]1C[C@H](O)[C@@H](CN2CCOCC2)O1
U2OS [1]
  IC50: ≥ 100 µM
TC-32 [2]
  IC50: ≥ 100 µM
[3]
  IC50: ≥ 100 µM
SAOS-2
  IC50: 97.3 µM

## Nc1ncnc2c1ncn2[C@@H]1C[C@@H](O)[C@H](C(=O)O)O1
U2OS [1]
  IC50: ≥ 50 µM
TC-32 [2]
  IC50: ≥ 50 µM
[3]
  IC50: ≥ 50 µM
SAOS-2
  IC50: ≥ 50 µM
[4]
  IC50: ≥ 50 µM

## Nc1nc(Cl)nc2c1ncn2[C@@H]1O[C@H](CO)[C@@H](O)[C@@H]1F [CLOFARABINE]
U2OS [1]
  IC50: ≥ 50 µM
U2OS [5]
  Activity: inactive
TC-32 [2]
  IC50: 0.13 µM
[3]
  IC50: 0.09 µM
SAOS-2
  IC50: ≥ 50 µM
U2OS [6]
  Activity: inactive
TC-32 [7]
  Activity: Active
[4]
  IC50: 0.18 µM
U2OS [8]
  Activity: inactive
TC-32 [9]
  Activity: Active
TC-32 [10]
  Activity: Active

## Nc1ncnc2c1ncn2[C@@H]1O[C@H](CN2CCOCC2)[C@@H](O)[C@H]1F
U2OS [1]
  IC50: ≥ 50 µM
TC-32 [2]
  IC50: ≥ 50 µM
[3]
  IC50: ≥ 50 µM
SAOS-2
  IC50: ≥ 50 µM
[4]
  IC50: ≥ 50 µM

## Nc1nc(Cl)nc2c1ncn2[C@@H]1O[C@H](COc2cc(C(=O)O)cc(C(=O)O)c2)[C@@H](O)[C@@H]1F
U2OS [1]
  IC50: ≥ 100 µM
TC-32 [2]
  IC50: ≥ 100 µM
[3]
  IC50: 96.7 µM
SAOS-2
  IC50: 86.5 µM

## C=C1O[C@@H](n2cnc3c(N)nc(N4CCOCC4)nc32)[C@@H](F)[C@@H]1O
U2OS [1]
  IC50: 67 µM
TC-32 [2]
  IC50: 98 µM
[3]
  IC50: ≥ 100 µM
SAOS-2
  IC50: 97.3 µM
